Reference: ChEMBL document CHEMBL3576763, “Synthesis and Biological Activities of 5-Thio-α-GalCers” (2015)
Active and inactive are the calls of the source. The calls are words filed in the database; no cut-off is given here.

Key:
Mus musculus [1] = experiment: Immunostimulatory activity in B6 mouse assessed as induction of IFN-gamma production in serum at 100 ug/kg, ip by ELISA; assay type: functional, organism-based
Procedure, shortened: (§1)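 Glycolipid given intraperitoneally to B6 mice at 100 μg/kg. Serum IFN-γ and IL-4 measured at several time points after injection. Two mice per group, each mouse's serum assayed individually at each time.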

Mus musculus [2] = experiment: Immunostimulatory activity in B6 mouse assessed as induction of IL-4 production in serum at 100 ug/kg, ip measured up to 12 hrs by ELISA; assay type: functional, organism-based; procedure, shortened: as §1
Mus musculus [3] = experiment: Immunostimulatory activity in B6 mouse assessed as induction of IL-4 production in serum at 100 ug/kg, ip measured after 12 hrs by ELISA; assay type: functional, organism-based; procedure, shortened: as §1
iNKT [4] = experiment: Immunostimulatory activity in B6 mouse iNKT cells assessed as induction of IFN-gamma production at 1000 ng/ml incubated for 16 hrs followed by brefeldin A addition measured after 2 hrs by flow cytometric analysis (reference value: 0.6%); assay type: functional
Procedure, shortened: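 Mouse splenocytes stimulated with glycolipid in vitro; IFN-γ measured in cells gated as CD3+DX5+CD1d tetramer+ NKT cells. Control cells held in complete 1640 medium only; PMA plus ionomycin used as positive control.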

iNKT [5] = experiment: Immunostimulatory activity in B6 mouse iNKT cells assessed as induction of IFN-gamma production incubated for 16 hrs followed by brefeldin A addition measured after 2 hrs by flow cytometric analysis in presence of ionomycin (reference value: 0.6%); assay type: functional
Mus musculus [6] = experiment: Immunostimulatory activity in B6 mouse assessed as induction of IL-4 production in serum at 100 ug/kg, ip measured at 3 hrs by ELISA; assay type: functional, organism-based; procedure, shortened: as §1
Mus musculus [7] = experiment: Immunostimulatory activity in B6 mouse assessed as induction of IFN-gamma production in serum at 100 ug/kg, ip measured at 6 to 24 hrs by ELISA; assay type: functional; procedure, shortened: as §1
Mus musculus [8] = experiment: Immunostimulatory activity in B6 mouse assessed as induction of IFN-gamma production in serum at 100 ug/kg, ip after 24 hrs by ELISA; assay type: functional; procedure, shortened: as §1

Row | SMILES | Activity (Mus musculus [1]) | Activity (Mus musculus [2]) | Activity (Mus musculus [3]) | Activity (iNKT [4]) | Activity (iNKT [5]) | Activity (Mus musculus [6]) | Activity (Mus musculus [7]) | Activity (Mus musculus [8])
1 | CCCCCCCCCCCCCC[C@@H](O)[C@@H](O)[C@H](CO[C@H]1S[C@H](CO)[C@H](O)[C@H](O)[C@H]1O)NC(=O)CCCCCCCCCCCCC | Active | inactive | inactive | 6% | – | – | – | –
2 | CCCCCCCCCCCCCC(=O)O[C@@H]1[C@@H](C)[C@@]2(O)[C@@H](C=C(CO)C[C@]3(O)C(=O)C(C)=C[C@@H]23)[C@@H]2C(C)(C)[C@]12OC(C)=O [PHORBOL MYRISTATE ACETATE] | – | – | – | – | 8.5% | – | – | –
3 | CCCCCCCCCCCCCCCCCCCCCCCCCC(=O)N[C@@H](CO[C@H]1O[C@H](CO)[C@H](O)[C@H](O)[C@H]1O)[C@H](O)[C@H](O)CCCCCCCCCCCCCC [RGI-7000] | – | – | – | 4.1% | – | Active | 2127 pg/mL | –
4 | CCCCCCCCCCCCCCCCCCCCCCCCCC(=O)N[C@@H](CO[C@H]1S[C@H](CO)[C@H](O)[C@H](O)[C@H]1O)[C@H](O)[C@H](O)CCCCCCCCCCCCCC | – | Active | inactive | 8.5% | – | – | – | 1722 pg/mL
5 | CCCCCCCCCCCCCC[C@@H](O)[C@@H](O)[C@H](CO[C@H]1S[C@H](CO)[C@H](O)[C@H](O)[C@H]1O)NC(=O)CCCCCCC | inactive | – | inactive | 1.4% | – | – | – | –
